Bioassay records deposited in PubChem BioAssay by several laboratories.
TRPC4 potent – TRPC4 (mouse) allosteric potentiation | Q9QUQ5 | 310,000 compounds, 0.42% hits | B-score at 10 µM | HEK293 TRPC4beta/mu-opioid, DAMGO EC20, Fluo-4 Ca2+ flux; stronger effect = higher value;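 active = B-score of calcium response area above 5 SD of library B-scores, with initial fluorescence ratio within 5 SD of library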
TRPC4 inh – inhibitors of mouse TRPC4 channel. Q9QUQ5. HEK293 TRPC4beta/mu-opioid, DAMGO-evoked Fluo4 calcium flux; stronger effect = lower value. B-score at 10 µM. 300,000 compounds, 0.39% hits;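 active = B-score over 3 SD under the library average, no early fluorescence shift, positive overall ratio signal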
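Signal: kinetic Fluo4 fluorescence imaging of calcium influx. Material: stable TRPC4beta/mu-opioid receptor HEK293 cells. Probe or stimulus: DAMGO in two steps, submaximal then maximal.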
TRPC6 inhibitor – inhibitors of mouse TRPC6 channel; Q61143; HEK293-TRPC6, membrane potential dye, ACh-evoked depolarization; stronger effect = lower value; B-score at 10 µM; 310,000 compounds, 1.1% hits; AID 2553;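 active = B-score under library mean minus 3 SD, initial fluorescence not abnormally high, positive integrated signal ratio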;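 also: B-score derived from integrated fluorescence ratio over the kinetic read; more negative B-score means stronger inhibition of depolarization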
TRPC6 activator – mouse TRPC6 channel activation; Q61143; HEK293-TRPC6 membrane potential dye fluorescence; stronger effect = higher value; B-score at 10 µM; 310,000 compounds, 0.13% hits;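 active = B-score of the integrated fluorescence ratio above library mean plus 3 SD, and starting fluorescence ratio within library mean plus 5 SD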;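 also: higher score means more depolarization so channel activation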
TRPC4 act – TRPC4 (mouse) channel activation. Q9QUQ5. HEK293 TRPC4beta/mu-opioid, Fluo4 calcium fluorescence; stronger effect = higher value. B-score at 10 µM. 310,000 compounds, 0.49% hits;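 active = B-score above 5 SD of library B-scores, and initial fluorescence ratio not above library mean plus 5 SD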;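 also: positive B-score marks a calcium rise read as TRPC4 activation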
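Assay system: HEK293 cells stably co-expressing mouse TRPC4beta and mu-opioid receptor / Timing: Fluo4 dye loading 45 min at room temperature, 110 s recording / Signal: Fluo4 calcium-sensitive dye fluorescence, kinetic, 1 Hz baseline / Read-out: integrated baseline-normalised fluorescence ratio, converted to per-well B score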
Yeast superoxide – caloric restriction mimetics inhibiting age-related superoxide in yeast; superoxide response (% of plate mean), % at 10 µM; 330,000 compounds, 0.18% hits; S. cerevisiae aged cells, superoxide DHE fluorescence; stronger effect = lower value;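 active = superoxide response under a set limit, about three screen SD below normal, cut at about 65% in these data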;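 also: yeast aged for seven days with compound at 30 °C before DHE staining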
A number is an active result; . = inactive; / = not tested or not shown. An excerpt weighted towards active compounds, which were near 2.3% of everything screened.

SMILES | TRPC4 potent | TRPC4 inh | TRPC6 inhibitor | TRPC6 activator | TRPC4 act | Yeast superoxide
CCN(CC)c1ncnc2scc(C3COc4ccccc4O3)c12 (centres undefined) | . | -7 | . | . | . | .
Cc1cccc(C)c1OCCCN1CCCC1 | 14 | . | . | . | . | .
Cc1cccc(-n2ccnc2CN2CCC(CO)(Cc3ccccc3)CC2)c1 | . | -7 | . | . | . | .
Cc1ccc(/C(N)=N/OC(=O)c2ccc(C)cc2Cl)cc1 | . | . | . | . | . | .
CCCCN1C(=O)C(=O)N(CC(=O)Nc2cc(OCC)c(N3CCOCC3)cc2OCC)C1=O | 21 | . | . | . | . | .
COc1ccc(N2C(=O)CCC(C(=O)O)C2c2ccccc2OC)cc1 (centres undefined) | . | . | . | . | . | .
COc1ccc2cc3cc(C(=O)NCCN4CCc5ccccc5C4)oc3nc2c1 | . | . | . | . | . | .
COCCCNC(=O)c1ccc2c(c1)OCO2 | . | . | . | . | . | .
Cc1ccc(Nc2c(-c3ccc(C)o3)nc3ncccn23)cc1 | . | . | . | . | . | .
O=C(CSc1cccc(C(F)(F)F)c1)Nc1cc(S(=O)(=O)N2CCCC2)ccc1Cl | 10 | . | . | . | . | .
CN1CCN(c2ccc(NC(=O)c3ccc(-c4ccc(Br)cc4)o3)cc2)CC1 | . | -7 | . | . | 48 | .
CCCN(CCC)CCCNC(=O)c1ccc2c(Cl)c3c(nc2c1)CCC3 | . | . | . | . | 124 | .
CCc1ccc(C(=O)c2cnc3ccc(OC)cc3c2N2CCN(CC)CC2)cc1 | . | . | . | . | 230 | .
CC(=O)NNC(=S)NC(=O)c1ccc(C)cc1 | . | . | . | . | . | .
COC(=O)N/N=C/c1cc(Cl)c(OCc2ccccc2F)c(OC)c1 | . | . | . | . | . | .
Cc1ccc(-c2cc(C(=O)NCCCN3CCCC3)c3ccccc3n2)cc1C | 15 | . | . | . | . | .
COc1cc(CNC2CCCC2)c(Br)cc1OC1CCCC1 | . | -7 | . | . | . | .
O=C(NCCCN1CCN(CCCNC(=O)c2ccc3c(c2)OCO3)CC1)c1ccc2c(c1)OCO2 | . | . | . | . | 138 | .
Cc1nnc(Sc2cc(NCCCO)c([N+](=O)[O-])c3nonc23)s1 | . | -6 | . | . | . | /
O=C(NC1CCCC1)C1CCN(c2cnccn2)CC1 | . | . | . | . | . | .
O=C(NCCNC1CCC(c2ccccc2)CC1)c1ccc(F)cc1 (centres undefined) | . | . | . | . | 61 | .
Cc1cc(C(=O)N2CCc3ccccc32)c2cc(F)ccc2n1 | . | . | . | . | . | .
Cc1cccc2nc(CSc3ccc(Cl)cc3)cn12 | . | -8 | . | . | . | .
COc1ccc(F)c(CN2CCC(n3nccc3NC(=O)CCCc3ccccc3)CC2)c1 | . | . | . | . | . | .
Cc1cccc(NC(=O)Cn2c(O)c(N=NC(N)=S)c3ccccc32)c1 | . | . | . | . | . | .
SMILES | TRPC4 potent | TRPC4 inh | TRPC6 inhibitor | TRPC6 activator | TRPC4 act | Yeast superoxide
COc1cc(/C=C/C(=O)OC(C)C(=O)NC2CCCCC2C)cc(Cl)c1OC (centres undefined) | . | . | . | . | . | .
C=CCN1CC(=O)N2C(c3ccccc3)c3[nH]c4ccccc4c3C[C@H]2C1=O (some centres undefined) | 13 | . | . | . | . | .
C=C(C)Cn1c(SCC#N)nc2ccccc2c1=O | . | . | . | . | . | .
CC(C)c1ccc(NC(=S)N(C)CCc2ccccn2)cc1 | . | . | . | . | 107 | .
Cc1ccc(C(=O)NNC(=S)NC(=O)c2ccc(Cl)cc2)cc1 | . | . | . | . | 222 | .
N#Cc1ncc(-c2ccc3c(c2)OCCOCCOCCOCCOCCO3)nc1C#N | . | -6 | . | . | . | .
Cc1cccc(-n2nc(C)c3c(C(=O)O)cc(-c4cccs4)nc32)c1 | . | -6 | . | . | . | .
